Results reported in ChEMBL document CHEMBL1126099, “Synthesis and biological characterization of alpha-(4-fluorophenyl)-4-(5-fluoro-2-pyrimidinyl)-1-piperazinebutanol and analogues as potential atypical antipsychotic agents” (J Med Chem, 1992).
Activity calls are given as the source filed them. No cut-off for these calls is given here.

Assays:
[1] = biological target: T1, Adrenergic receptor alpha-1 (Rattus norvegicus, UniProt P15823+P23944+P43140); assay: Inhibition of [3H]WB-4101 binding to rat cortical Alpha-1 adrenergic receptor in vitro; format: protein assay
T1 sequence (P15823 whole entry): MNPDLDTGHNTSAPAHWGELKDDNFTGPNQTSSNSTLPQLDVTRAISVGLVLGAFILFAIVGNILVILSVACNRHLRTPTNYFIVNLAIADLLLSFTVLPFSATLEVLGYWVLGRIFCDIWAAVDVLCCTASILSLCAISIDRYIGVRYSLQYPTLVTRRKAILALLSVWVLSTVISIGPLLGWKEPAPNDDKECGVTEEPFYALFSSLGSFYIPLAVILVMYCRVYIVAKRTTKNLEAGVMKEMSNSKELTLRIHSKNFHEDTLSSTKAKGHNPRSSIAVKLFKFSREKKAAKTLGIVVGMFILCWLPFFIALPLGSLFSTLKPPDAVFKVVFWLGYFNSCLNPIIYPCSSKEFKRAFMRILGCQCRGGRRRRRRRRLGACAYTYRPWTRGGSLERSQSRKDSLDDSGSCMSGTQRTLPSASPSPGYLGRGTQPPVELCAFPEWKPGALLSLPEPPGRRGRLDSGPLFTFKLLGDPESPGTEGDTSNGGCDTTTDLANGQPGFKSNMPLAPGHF
T1 sequence (P23944 whole entry): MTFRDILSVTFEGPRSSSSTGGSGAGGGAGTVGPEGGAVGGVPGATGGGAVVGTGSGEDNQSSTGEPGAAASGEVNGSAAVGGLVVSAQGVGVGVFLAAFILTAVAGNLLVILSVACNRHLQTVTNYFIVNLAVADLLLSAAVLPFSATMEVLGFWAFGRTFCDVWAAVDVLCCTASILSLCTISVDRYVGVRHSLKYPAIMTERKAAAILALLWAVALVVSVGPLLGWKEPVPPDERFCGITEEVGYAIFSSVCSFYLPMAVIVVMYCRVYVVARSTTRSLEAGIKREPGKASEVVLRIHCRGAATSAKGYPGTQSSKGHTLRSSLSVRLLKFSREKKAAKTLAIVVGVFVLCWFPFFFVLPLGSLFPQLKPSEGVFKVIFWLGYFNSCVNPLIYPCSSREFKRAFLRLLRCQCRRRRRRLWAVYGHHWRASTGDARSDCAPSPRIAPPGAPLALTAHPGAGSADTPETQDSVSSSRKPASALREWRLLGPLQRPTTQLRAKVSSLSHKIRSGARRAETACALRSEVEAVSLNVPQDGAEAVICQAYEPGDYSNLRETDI
T1 sequence (P43140 whole entry): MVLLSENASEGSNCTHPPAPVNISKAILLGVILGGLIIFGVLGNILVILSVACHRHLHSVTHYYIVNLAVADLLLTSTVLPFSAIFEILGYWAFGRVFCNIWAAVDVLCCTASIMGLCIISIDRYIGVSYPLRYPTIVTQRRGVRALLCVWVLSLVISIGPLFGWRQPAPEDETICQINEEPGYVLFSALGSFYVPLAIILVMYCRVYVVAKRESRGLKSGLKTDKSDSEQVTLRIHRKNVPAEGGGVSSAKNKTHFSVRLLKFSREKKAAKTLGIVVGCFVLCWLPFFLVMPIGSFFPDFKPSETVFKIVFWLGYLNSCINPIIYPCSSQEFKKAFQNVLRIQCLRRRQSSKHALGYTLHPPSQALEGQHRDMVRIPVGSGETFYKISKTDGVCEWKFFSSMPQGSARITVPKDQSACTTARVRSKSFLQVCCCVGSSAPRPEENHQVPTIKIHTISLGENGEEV
How it was run: (§1)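 Competition binding against tritiated radioligand. Test drug was run at five concentrations in a single experiment, and IC50 (nM) was derived from displacement.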

D(2) dopamine receptor = D(2) dopamine receptor (Rattus norvegicus, UniProt P61169); assay: In vitro inhibitory against radioligand [3H]spiperone binding to rat striatal Dopamine receptor D2; how it was run: as §1
Sequence of D(2) dopamine receptor (P61169 whole entry): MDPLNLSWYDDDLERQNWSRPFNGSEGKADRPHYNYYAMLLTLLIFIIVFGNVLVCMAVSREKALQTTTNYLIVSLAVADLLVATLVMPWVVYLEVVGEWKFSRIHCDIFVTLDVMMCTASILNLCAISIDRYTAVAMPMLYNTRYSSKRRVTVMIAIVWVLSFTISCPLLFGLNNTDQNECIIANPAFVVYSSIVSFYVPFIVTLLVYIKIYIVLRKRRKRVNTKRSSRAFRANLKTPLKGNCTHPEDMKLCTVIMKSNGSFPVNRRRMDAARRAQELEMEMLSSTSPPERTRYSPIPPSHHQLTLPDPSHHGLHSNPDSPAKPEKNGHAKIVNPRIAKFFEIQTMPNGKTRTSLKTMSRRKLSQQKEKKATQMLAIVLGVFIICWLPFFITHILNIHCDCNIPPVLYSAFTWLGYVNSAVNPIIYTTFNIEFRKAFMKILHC

Rattus norvegicus [2] = assay: Effective in vivo peroral dose against induction of catalepsy in rats; format: functional; conditions: Rattus norvegicus, po; read-out: ED50
Rattus norvegicus [3] = species: Rattus norvegicus; assay: Effective peroral dose for inhibition of conditioned avoidance response in rats; format: functional; conditions: po
[4] = biological target: T2, Sigma non-opioid intracellular receptor 1 (Rattus norvegicus, UniProt Q9R0C9); assay: Displacement of (+)-[3H]-3-PPP from rat cortical sigma site; how it was run: as §1
T2 sequence (Q9R0C9 whole entry): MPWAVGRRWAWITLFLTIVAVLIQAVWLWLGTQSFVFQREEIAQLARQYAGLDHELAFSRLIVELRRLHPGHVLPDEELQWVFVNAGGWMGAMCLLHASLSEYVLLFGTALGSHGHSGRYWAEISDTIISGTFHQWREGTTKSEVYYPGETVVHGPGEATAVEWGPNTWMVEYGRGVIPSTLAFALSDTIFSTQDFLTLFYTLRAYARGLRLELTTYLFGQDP

Rattus norvegicus [5] = species: Rattus norvegicus; assay: Inhibition of apomorphine-induced stereotypy in rats via peroral route; format: functional; conditions: Rattus norvegicus, po; read-out: ED50
Mus musculus [6] = species: Mus musculus; assay: Effective dose for inhibition of norepinephrine induced lethality in mouse; format: functional
Mus musculus [7] = species: Mus musculus; assay: Effective dose for inhibition of physostigmine induced lethality in mouse; format: functional
Rattus norvegicus [8] = assay: Effective dose for reversal of trifluoperazine-induced catalepsy in rats; I=Inactive (ED50 mg/Kg); format: functional, organism-based
Rattus norvegicus [9] = species: Rattus norvegicus; assay: Effective dose for ethanol potentiation in rats; format: functional
Rattus norvegicus [10] = species: Rattus norvegicus; assay: Effective dose for inhibition of spontaneous motor activity in rats; format: functional
Rattus norvegicus [11] = species: Rattus norvegicus; assay: Effective dose for motor incoordination in rats was determined by rotarod method; format: functional
[12] = biological target: T2, Sigma non-opioid intracellular receptor 1; assay: Compound was tested in vitro for its ability to displace radioligand (+)-[3H]-3-PPP from rat cortical sigma receptor

N#CC(CCCN1CCN(c2ncc(F)cn2)CC1)c1ccc(F)cc1 (stereo unspecified)
IC50 [1]: 266 nM | IC50 (D(2) dopamine receptor): 1880 nM | ED50 (Rattus norvegicus [2]): > 100 mg/kg | ED50 (Rattus norvegicus [3]): 19.8 mg/kg | IC50 [4]: 190 nM | ED50 (Rattus norvegicus [5]): > 100 mg/kg

O=C(CCCN1CCN(c2ncc(Cl)cn2)CC1)c1ccc(F)cc1
IC50 [1]: 51 nM | IC50 (D(2) dopamine receptor): 817 nM | ED50 (Rattus norvegicus [3]): > 100 mg/kg

O=C(CCCN1CCC(O)(c2ccc(Cl)cc2)CC1)c1ccc(F)cc1 [HALOPERIDOL]
ED50 (Mus musculus [6]): 26 mg/kg | ED50 (Mus musculus [7]): > 80 mg/kg | Activity (Rattus norvegicus [8]): inactive | ED50 (Rattus norvegicus [2]): 0.58 mg/kg | ED50 (Rattus norvegicus [3]): 2.8 mg/kg | ED50 (Rattus norvegicus [9]): 0.28 mg/kg | ED50 (Rattus norvegicus [10]): 0.73 mg/kg | ED50 (Rattus norvegicus [11]): 5.2 mg/kg | ED50 (Rattus norvegicus [5]): 0.5 mg/kg

CN1CCN(C2=Nc3cc(Cl)ccc3Nc3ccccc32)CC1 [CLOZAPINE]
ED50 (Mus musculus [6]): 3.5 mg/kg | ED50 (Mus musculus [7]): 5.4 mg/kg | Activity (Rattus norvegicus [8]): inactive | ED50 (Rattus norvegicus [2]): > 200 mg/kg | ED50 (Rattus norvegicus [11]): 7.9 mg/kg | IC50 [12]: > 1000 nM

OC(CCCN1CCN(c2ncc(Cl)cn2)CC1)c1ccc(F)cc1 (stereo unspecified)
IC50 [1]: 1420 nM | IC50 (D(2) dopamine receptor): 5660 nM | ED50 (Rattus norvegicus [2]): 148 mg/kg | ED50 (Rattus norvegicus [3]): 87.1 mg/kg | IC50 [4]: 22 nM | ED50 (Rattus norvegicus [5]): > 100 mg/kg

O=C(CCCN1CCN(c2ncccn2)CC1)c1ccc(F)cc1
IC50 [1]: 6 nM | IC50 (D(2) dopamine receptor): 679 nM | ED50 (Rattus norvegicus [2]): > 100 mg/kg | ED50 (Rattus norvegicus [3]): 25.3 mg/kg | IC50 [4]: 430 nM | ED50 (Rattus norvegicus [5]): 21.6 mg/kg

CCC(O)(CCCN1CCN(c2ncc(F)cn2)CC1)c1ccc(F)cc1 (stereo unspecified)
IC50 [1]: > 1000 nM | IC50 (D(2) dopamine receptor): 3750 nM | ED50 (Rattus norvegicus [2]): > 100 mg/kg | ED50 (Rattus norvegicus [3]): 48.5 mg/kg | IC50 [4]: 370 nM | ED50 (Rattus norvegicus [5]): > 50 mg/kg

COc1nc(N2CCN(CCCC(O)c3ccc(F)cc3)CC2)ncc1F (stereo unspecified)
IC50 [1]: 180 nM | IC50 (D(2) dopamine receptor): 3940 nM | ED50 (Rattus norvegicus [2]): 79.2 mg/kg | ED50 (Rattus norvegicus [3]): 40.8 mg/kg | IC50 [4]: 24 nM | ED50 (Rattus norvegicus [5]): 54 mg/kg

CC(O)(CCCN1CCN(c2ncc(F)cn2)CC1)c1ccc(F)cc1 (stereo unspecified)
IC50 (D(2) dopamine receptor): 2120 nM | ED50 (Rattus norvegicus [2]): > 100 mg/kg | ED50 (Rattus norvegicus [3]): > 25 mg/kg | IC50 [4]: 110 nM | ED50 (Rattus norvegicus [5]): > 50 mg/kg

OC(CCN1CCN(c2ncc(F)cn2)CC1)c1ccc(F)cc1 (stereo unspecified)
IC50 [1]: 814 nM | IC50 (D(2) dopamine receptor): > 1000 nM | ED50 (Rattus norvegicus [3]): > 100 mg/kg | IC50 [4]: 160 nM | ED50 (Rattus norvegicus [5]): > 100 mg/kg

CSc1ccc2c(c1)N(CCC1CCCCN1C)c1ccccc1S2 (stereo unspecified) [THIORIDAZINE]
ED50 (Mus musculus [6]): 2.2 mg/kg | ED50 (Mus musculus [7]): 45 mg/kg | Activity (Rattus norvegicus [8]): inactive | IC50 [4]: 750 nM | ED50 (Rattus norvegicus [9]): 56 mg/kg | ED50 (Rattus norvegicus [10]): 33 mg/kg | ED50 (Rattus norvegicus [11]): 20 mg/kg | ED50 (Rattus norvegicus [5]): 280 mg/kg

OC(CCCN1CCN(c2ncccn2)CC1)c1ccc(F)cc1 (stereo unspecified)
IC50 [1]: 162 nM | IC50 (D(2) dopamine receptor): 1380 nM | ED50 (Rattus norvegicus [2]): > 100 mg/kg | ED50 (Rattus norvegicus [3]): 25 mg/kg | IC50 [4]: 130 nM | ED50 (Rattus norvegicus [5]): 32.3 mg/kg

O=C(CCCN1CCN(c2ncc(Br)cn2)CC1)c1ccc(F)cc1
IC50 [1]: 72 nM | IC50 (D(2) dopamine receptor): 2190 nM | ED50 (Rattus norvegicus [3]): > 100 mg/kg | IC50 [4]: 85 nM

O=C(CCCN1CCN(c2ncc(F)cn2)CC1)c1ccc(F)cc1
IC50 [1]: 29 nM | ED50 (Rattus norvegicus [2]): 144 mg/kg | ED50 (Rattus norvegicus [3]): 36.3 mg/kg | IC50 [4]: 130 nM | ED50 (Rattus norvegicus [5]): 58.9 mg/kg
